Laboratory results taken from ChEMBL document CHEMBL1649493, “Genetic and biochemical characterization of the first extended-spectrum CARB-type beta-lactamase, RTG-4, from Acinetobacter baumannii” (Antimicrob Agents Chemother, 2009).
≈ marks a conversion by molar mass, not a printed value.

Columns and labels:
[1] = test system: Escherichia coli; assay: Antibacterial activity against Escherichia coli TOP10 harboring recombinant plasmid RTG4-V49 by Etest method; format: functional
[2] = Ratio of Kcat to Km for recombinant beta-lactamase RTG4 expressed in Escherichia coli TOP10 by nitrocefin hydrolysis assay
[3] = test system: Acinetobacter baumannii; assay: Antimicrobial activity against Acinetobacter baumannii CIP70.10 harboring beta-lactamase RTG3 gene by […]; format: functional
[4] = test system: Escherichia coli; assay: Antibacterial activity against Escherichia coli TOP10 harboring beta-lactamase RTG3 gene by Etest method; format: functional
In short: (§1)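 MICs read by Etest on Mueller-Hinton agar plates incubated at 37°C. Recombinant E. coli TOP10 carried the cloned β-lactamase gene on plasmid pBK-CMV; the host strain alone was tested alongside.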

[5] = Activity of recombinant beta-lactamase RTG4 expressed in Escherichia coli TOP10 assessed as Ratio of Kcat to Km by nitrocefin hydrolysis assay relative to benzylpenicillin; set-up: scale not given: the % may be the effect or the level left
[6] = test system: Escherichia coli; assay: Antibacterial activity against Escherichia coli TOP10 harboring recombinant plasmid RTG4-S69 by Etest method; format: functional
[7] = test system: Acinetobacter baumannii; assay: Antimicrobial activity against Acinetobacter baumannii CIP70.10 by […]; format: functional
[8] = test system: Acinetobacter baumannii; assay: Antimicrobial activity against Acinetobacter baumannii by […]; format: functional
In short: (§2)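 MICs were determined by Etest on Mueller-Hinton agar at 37°C. Where indicated, clavulanic acid or tazobactam was added at 4 μg/ml.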

[9] = test system: Escherichia coli; assay: Antibacterial activity against Escherichia coli TOP10 harboring recombinant plasmid RTG4-S69-V49 by Etest method; format: functional
[10] = test system: Escherichia coli; assay: Antibacterial activity against Escherichia coli TOP10 harboring beta-lactamase RTG4 gene by Etest method; format: functional; in short: as §1
[11] = test system: Acinetobacter baumannii; assay: Antimicrobial activity against Acinetobacter baumannii CIP70.10 harboring beta-lactamase RTG4 gene by […]; format: functional
[12] = test system: Escherichia coli; assay: Antibacterial activity against Escherichia coli TOP10 harboring beta-lactamase RTG3 gene by Etest method in presence of 4 ug/ml beta-lactamase inhibitor clavulanic acid; format: functional
In short: (§3)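 MICs read by Etest on Mueller-Hinton agar at 37°C, with β-lactams combined with clavulanic acid at 4 μg/ml. The strains were E. coli TOP10 carrying the cloned RTG gene or the site-directed mutant plasmids (Thr69Ser, Ala49Val, or both).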

[13] = test system: Escherichia coli; assay: Antibacterial activity against Escherichia coli TOP10 harboring beta-lactamase RTG4 gene by Etest method in presence of 4 ug/ml beta-lactamase inhibitor clavulanic acid; format: functional; in short: as §3
[14] = test system: Acinetobacter baumannii; assay: Antimicrobial activity against Acinetobacter baumannii CIP70.10 harboring beta-lactamase RTG3 gene by […] in presence of 4 ug/ml beta-lactamase inhibitor clavulanic acid; format: functional
[15] = test system: Escherichia coli; assay: Antibacterial activity against Escherichia coli TOP10 by Etest method; format: functional; in short: as §1
[16] = test system: Escherichia coli; assay: Antibacterial activity against Escherichia coli TOP10 by Etest method in presence of 4 ug/ml beta-lactamase inhibitor clavulanic acid; format: functional
In short: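 MICs by Etest on Mueller-Hinton agar plates incubated at 37°C, with clavulanic acid at a fixed 4 μg/ml. The E. coli TOP10 host was tested with recombinant plasmids carrying the cloned HindIII fragment encoding RTG-4 or its site-directed variants (T69S, A49V).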

[17] = test system: Escherichia coli; assay: Antibacterial activity against Escherichia coli TOP10 harboring recombinant plasmid RTG4-V49 by Etest method in presence of 4 ug/ml beta-lactamase inhibitor clavulanic acid; format: functional; in short: as §3
[18] = test system: Escherichia coli; assay: Antibacterial activity against Escherichia coli TOP10 harboring recombinant plasmid RTG4-S69-V49 by Etest method in presence of 4 ug/ml beta-lactamase inhibitor clavulanic acid; format: functional; in short: as §3
[19] = test system: Acinetobacter baumannii; assay: Antimicrobial activity against Acinetobacter baumannii CIP70.10 by […] in presence of 4 ug/ml beta-lactamase inhibitor clavulanic acid; format: functional; in short: as §2
[20] = test system: Escherichia coli; assay: Antibacterial activity against Escherichia coli TOP10 harboring recombinant plasmid RTG4-S69 by Etest method in presence of 4 ug/ml beta-lactamase inhibitor clavulanic acid; format: functional; in short: as §3
[21] = test system: Acinetobacter baumannii; assay: Antimicrobial activity against Acinetobacter baumannii by […] in presence of 4 ug/ml beta-lactamase inhibitor clavulanic acid; format: functional; in short: as §2
[22] = test system: Acinetobacter baumannii; assay: Antimicrobial activity against Acinetobacter baumannii CIP70.10 harboring beta-lactamase RTG4 gene by […] in presence of 4 ug/ml beta-lactamase inhibitor clavulanic acid; format: functional

SMILES | MIC [1] | kcat/Km [2] | MIC [3] | MIC [4] | Activity [5] | MIC [6] | MIC [7] | MIC [8] | MIC [9] | MIC [10] | MIC [11] | MIC [15] | also measured
CO/N=C(\C(=O)N[C@@H]1C(=O)N2C(C(=O)[O-])=C(C[N+]3(C)CCCC3)CS[C@H]12)c1csc(N)n1 | 4 µg/mL | 0.001 µM⁻¹ s⁻¹ | 4 µg/mL (≈ 8.32 µM) | 0.06 µg/mL (≈ 0.125 µM) | 0.06% | 0.5 µg/mL | 1 µg/mL (≈ 2.08 µM) | 32 µg/mL (≈ 66.6 µM) | 0.5 µg/mL | 4 µg/mL (≈ 8.32 µM) | 64 µg/mL (≈ 133 µM) | – | –
CC1(C)S[C@@H]2[C@H](NC(=O)COc3ccccc3)C(=O)N2[C@H]1C(=O)O | – | 2 µM⁻¹ s⁻¹ | – | – | – | – | – | – | – | – | – | – | –
CC1(C)S[C@@H]2[C@H](NC(=O)[C@H](N)c3ccc(O)cc3)C(=O)N2[C@H]1C(=O)O [AMOXICILLIN] | > 256 µg/mL | 2 µM⁻¹ s⁻¹ | > 256 µg/mL | 512 µg/mL (≈ 1400 µM) | 120% | > 256 µg/mL | 32 µg/mL (≈ 87.6 µM) | > 256 µg/mL | > 256 µg/mL | > 256 µg/mL | > 256 µg/mL | 2 µg/mL (≈ 5.47 µM) | MIC [12]: 4 µg/mL; MIC [13]: 32 µg/mL; MIC [14]: 32 µg/mL; MIC [16]: 2 µg/mL; MIC [17]: 32 µg/mL; MIC [18]: 32 µg/mL; MIC [19]: 8 µg/mL; MIC [20]: 32 µg/mL; MIC [21]: 32 µg/mL; MIC [22]: 32 µg/mL
CO/N=C(\C(=O)N[C@@H]1C(=O)N2C(C(=O)O)=C(COC(C)=O)CS[C@H]12)c1csc(N)n1 [CEFOTAXIME] | 0.25 µg/mL | – | 8 µg/mL (≈ 17.6 µM) | 0.06 µg/mL (≈ 0.132 µM) | – | 0.25 µg/mL | 8 µg/mL (≈ 17.6 µM) | 16 µg/mL (≈ 35.1 µM) | 0.25 µg/mL | 0.25 µg/mL (≈ 0.549 µM) | 16 µg/mL (≈ 35.1 µM) | 0.06 µg/mL (≈ 0.132 µM) | –
CO/N=C(\C(=O)N[C@@H]1C(=O)N2C(C(=O)[O-])=C(C[n+]3cccc4c3CCC4)CS[C@H]12)c1csc(N)n1 [CEFPIROME] | 1 µg/mL | 0.0005 µM⁻¹ s⁻¹ | 2 µg/mL (≈ 3.89 µM) | 0.06 µg/mL (≈ 0.117 µM) | 0.03% | 0.25 µg/mL | 2 µg/mL (≈ 3.89 µM) | 32 µg/mL (≈ 62.2 µM) | 0.25 µg/mL | 1 µg/mL (≈ 1.94 µM) | 64 µg/mL (≈ 124 µM) | 0.06 µg/mL (≈ 0.117 µM) | –
CC(C)(O/N=C(\C(=O)N[C@@H]1C(=O)N2C(C(=O)[O-])=C(C[n+]3ccccc3)CS[C@H]12)c1csc(N)n1)C(=O)O [CEFTAZIDIME] | 1 µg/mL | – | 4 µg/mL (≈ 7.32 µM) | 0.12 µg/mL (≈ 0.22 µM) | – | 0.5 µg/mL | 2 µg/mL (≈ 3.66 µM) | 8 µg/mL (≈ 14.6 µM) | 0.5 µg/mL | 1 µg/mL (≈ 1.83 µM) | 16 µg/mL (≈ 29.3 µM) | 0.12 µg/mL (≈ 0.22 µM) | –
CO/N=C(\C(=O)N[C@@H]1C(=O)N2C(C(=O)O)=C(COC(N)=O)CS[C@H]12)c1ccco1 [CEFUROXIME] | 2 µg/mL | – | – | 2 µg/mL (≈ 4.71 µM) | – | 2 µg/mL | – | – | 2 µg/mL | 4 µg/mL (≈ 9.43 µM) | – | 2 µg/mL (≈ 4.71 µM) | –
